Measurements published in ChEMBL document CHEMBL5678798 (Clin Cancer Res, 2009).
Active and inactive are the calls of the source. The rule behind the calls is not given here.

How the values were obtained:
NCI-H929 = experiment: Antiproliferative activity against human NCI-H929 cells assessed as reduction in cell viability after 72 hrs by CellTiter-Glo assay; assay type: functional, cell-based; settings: NCI-H929, 72 h
Procedure, shortened: (§1)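 Cells seeded in 96-well plates, left overnight at 37°C, then exposed to a range of test concentrations for 72 h. Viability read by CellTiter-Glo luminescence; IC50 from four-parameter curve fit. Lines kept at 37°C, 5% CO2, in recommended growth medium.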

MCF7 = experiment: Antiproliferative activity against human MCF7 cells assessed as reduction in cell viability after 72 hrs by CellTiter-Glo assay; assay type: functional, cell-based; settings: MCF7, 72 h; procedure, shortened: as §1
KARPAS-299 = experiment: Antiproliferative activity against human KARPAS-299 cells assessed as reduction in cell viability after 72 hrs by CellTiter-Glo assay; assay type: functional, cell-based; settings: KARPAS-299, 72 h; procedure, shortened: as §1
LNCaP = experiment: Antiproliferative activity against human LNCaP cells assessed as reduction in cell viability after 72 hrs by CellTiter-Glo assay; assay type: functional, cell-based; procedure, shortened: as §1
COLO 205 = experiment: Antitumor activity against human COLO 205 cells xenografted in nu/nu CD-1 mouse assessed as reduction in tumor growth at 30 mg/kg, po for 21 days relative to control; assay type: functional; settings: COLO 205, 504 h, time 21 day, read-out: TGI
Procedure, shortened: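 Exponentially growing cells implanted s.c. in the right flank of 8–10-wk-old female athymic nu/nu CD-1 mice. At 150–200 mm3, block-randomized by tumor size into groups of eight. Oral dosing once or twice daily for 21 d; vehicle 20% sulfobutylether-β-cyclodextrin, pH 3.5. Calipers twice weekly; volume = length×width²/2. Growth inhibition = 100×[1 − treated growth/vehicle growth].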

NIH-3T3/LISN = experiment: In vivo inhibition of IGF1R in mouse NIH-3T3/LISN cells implanted in IGF1-stimulated nu/nu CD-1 mouse assessed as reduction in IGF1R phosphorylation at 30 mg/kg, po pretreated for 48 to 72 hrs followed by IGF1 stimulation and measured after 10 min by […] relative to control; assay type: functional, organism-based; settings: time 2880-4330 min
Procedure, shortened: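 Time course: tumor-bearing female nu/nu CD-1 mice, three per group, given a single oral 30 mg/kg dose or vehicle. IGF-I given 10 min before blood and tumor collection at each time point. Tumor phospho-IGF-IR/total IGF-IR measured by capture-plate europium phosphotyrosine assay and expressed as % of ligand-stimulated control.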

[1] = In vivo inhibition of IGF1R in mouse NIH-3T3/LISN cells xenografted in IGF1-stimulated nu/nu CD-1 mouse assessed as reduction in IGF1R phosphorylation at 3 umol/L blood compound concentration pretreated for 1 to 72 hrs followed by IGF1 stimulation and measured after 10 min by […] relative to control; assay type: functional; settings: dose 3 µmol/L; time 60-4330 min; at 3 µM
[2] = target: Calcium/calmodulin-dependent protein kinase kinase 2 (Homo sapiens, UniProt Q96RR4); experiment: Inhibition of CAMKK2 (unknown origin)
[3] = target: Epidermal growth factor receptor (Homo sapiens, UniProt P00533); experiment: Inhibition of EGFR (unknown origin)
[4] = target: Receptor tyrosine-protein kinase erbB-2 (Homo sapiens, UniProt P04626); experiment: Inhibition of ErbB2 (unknown origin)
Sequence of Receptor tyrosine-protein kinase erbB-2 (P04626 whole entry): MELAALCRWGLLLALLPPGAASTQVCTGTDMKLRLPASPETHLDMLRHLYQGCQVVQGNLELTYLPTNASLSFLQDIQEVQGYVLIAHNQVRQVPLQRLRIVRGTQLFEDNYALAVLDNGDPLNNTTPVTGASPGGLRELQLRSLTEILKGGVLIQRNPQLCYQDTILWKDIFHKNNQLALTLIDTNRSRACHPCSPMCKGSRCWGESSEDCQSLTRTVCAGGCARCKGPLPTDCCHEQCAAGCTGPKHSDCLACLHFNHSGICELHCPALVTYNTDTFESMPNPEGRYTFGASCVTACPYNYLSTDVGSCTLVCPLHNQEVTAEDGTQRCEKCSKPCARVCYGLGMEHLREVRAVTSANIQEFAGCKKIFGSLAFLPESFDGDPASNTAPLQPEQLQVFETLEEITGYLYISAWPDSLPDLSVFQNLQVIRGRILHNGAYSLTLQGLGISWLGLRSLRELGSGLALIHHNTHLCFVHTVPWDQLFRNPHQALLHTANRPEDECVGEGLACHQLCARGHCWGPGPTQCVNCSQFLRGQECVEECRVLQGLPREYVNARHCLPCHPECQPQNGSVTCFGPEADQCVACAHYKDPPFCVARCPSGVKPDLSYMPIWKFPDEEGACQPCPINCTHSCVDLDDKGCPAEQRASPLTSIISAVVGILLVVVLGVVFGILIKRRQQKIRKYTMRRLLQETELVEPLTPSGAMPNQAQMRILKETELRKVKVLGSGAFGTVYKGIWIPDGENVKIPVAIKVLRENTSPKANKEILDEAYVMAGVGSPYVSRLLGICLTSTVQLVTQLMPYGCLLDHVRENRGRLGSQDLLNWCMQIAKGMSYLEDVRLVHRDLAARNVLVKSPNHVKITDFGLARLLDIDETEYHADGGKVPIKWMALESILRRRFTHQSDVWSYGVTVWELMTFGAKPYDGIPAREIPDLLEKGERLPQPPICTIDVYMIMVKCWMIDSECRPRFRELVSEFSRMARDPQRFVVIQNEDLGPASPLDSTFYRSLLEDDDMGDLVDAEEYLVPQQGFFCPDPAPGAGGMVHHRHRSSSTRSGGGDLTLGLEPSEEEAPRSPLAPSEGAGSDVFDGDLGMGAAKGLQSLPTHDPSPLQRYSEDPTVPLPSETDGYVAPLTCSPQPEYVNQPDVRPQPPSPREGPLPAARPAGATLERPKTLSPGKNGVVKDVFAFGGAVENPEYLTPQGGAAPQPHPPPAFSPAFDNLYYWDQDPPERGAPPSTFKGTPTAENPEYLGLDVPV

[5] = target: Tyrosine-protein kinase ITK/TSK (Homo sapiens, UniProt Q08881); experiment: Inhibition of ITK (unknown origin)
Sequence of Tyrosine-protein kinase ITK/TSK (Q08881 whole entry): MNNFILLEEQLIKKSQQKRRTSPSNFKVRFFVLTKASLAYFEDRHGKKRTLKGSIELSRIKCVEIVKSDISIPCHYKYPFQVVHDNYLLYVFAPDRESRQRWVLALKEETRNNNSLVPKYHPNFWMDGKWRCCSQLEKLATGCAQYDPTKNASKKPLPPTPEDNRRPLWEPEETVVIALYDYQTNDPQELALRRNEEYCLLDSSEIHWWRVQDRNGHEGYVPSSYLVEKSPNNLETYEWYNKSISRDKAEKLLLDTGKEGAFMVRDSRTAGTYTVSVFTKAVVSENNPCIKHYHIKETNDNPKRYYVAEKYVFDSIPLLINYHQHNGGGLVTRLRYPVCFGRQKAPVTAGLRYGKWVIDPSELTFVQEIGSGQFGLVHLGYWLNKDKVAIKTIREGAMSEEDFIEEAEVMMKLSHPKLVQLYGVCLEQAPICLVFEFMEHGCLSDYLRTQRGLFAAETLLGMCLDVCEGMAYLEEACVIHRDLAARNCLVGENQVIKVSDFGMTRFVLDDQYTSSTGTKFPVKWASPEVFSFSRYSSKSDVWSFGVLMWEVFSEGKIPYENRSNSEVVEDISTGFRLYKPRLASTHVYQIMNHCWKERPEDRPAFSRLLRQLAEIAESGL

[6] = target: Mitogen-activated protein kinase 14 (Homo sapiens, UniProt Q16539); experiment: Inhibition of P38alpha (unknown origin)
Sequence of Mitogen-activated protein kinase 14 (Q16539 whole entry): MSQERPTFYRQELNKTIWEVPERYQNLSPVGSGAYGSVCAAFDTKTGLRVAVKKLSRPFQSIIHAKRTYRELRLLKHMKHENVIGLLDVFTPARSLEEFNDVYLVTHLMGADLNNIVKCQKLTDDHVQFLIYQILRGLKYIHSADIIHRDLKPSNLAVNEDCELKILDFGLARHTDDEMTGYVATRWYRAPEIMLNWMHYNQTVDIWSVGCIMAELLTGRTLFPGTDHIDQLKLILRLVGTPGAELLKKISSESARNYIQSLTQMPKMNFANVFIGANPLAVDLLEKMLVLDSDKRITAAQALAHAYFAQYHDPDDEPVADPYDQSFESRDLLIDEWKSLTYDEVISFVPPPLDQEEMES

[7] = target: Serine/threonine-protein kinase PAK 1 (Homo sapiens, UniProt Q13153); experiment: Inhibition of PAK1 (unknown origin)
[8] = target: Protein kinase C epsilon type (Homo sapiens, UniProt Q02156); experiment: Inhibition of PKCepsilon (unknown origin)
[9] = target: Ribosomal protein S6 kinase alpha-1 (Homo sapiens, UniProt Q15418); experiment: Inhibition of RSK1 (unknown origin)
Sequence of Ribosomal protein S6 kinase alpha-1 (Q15418 whole entry): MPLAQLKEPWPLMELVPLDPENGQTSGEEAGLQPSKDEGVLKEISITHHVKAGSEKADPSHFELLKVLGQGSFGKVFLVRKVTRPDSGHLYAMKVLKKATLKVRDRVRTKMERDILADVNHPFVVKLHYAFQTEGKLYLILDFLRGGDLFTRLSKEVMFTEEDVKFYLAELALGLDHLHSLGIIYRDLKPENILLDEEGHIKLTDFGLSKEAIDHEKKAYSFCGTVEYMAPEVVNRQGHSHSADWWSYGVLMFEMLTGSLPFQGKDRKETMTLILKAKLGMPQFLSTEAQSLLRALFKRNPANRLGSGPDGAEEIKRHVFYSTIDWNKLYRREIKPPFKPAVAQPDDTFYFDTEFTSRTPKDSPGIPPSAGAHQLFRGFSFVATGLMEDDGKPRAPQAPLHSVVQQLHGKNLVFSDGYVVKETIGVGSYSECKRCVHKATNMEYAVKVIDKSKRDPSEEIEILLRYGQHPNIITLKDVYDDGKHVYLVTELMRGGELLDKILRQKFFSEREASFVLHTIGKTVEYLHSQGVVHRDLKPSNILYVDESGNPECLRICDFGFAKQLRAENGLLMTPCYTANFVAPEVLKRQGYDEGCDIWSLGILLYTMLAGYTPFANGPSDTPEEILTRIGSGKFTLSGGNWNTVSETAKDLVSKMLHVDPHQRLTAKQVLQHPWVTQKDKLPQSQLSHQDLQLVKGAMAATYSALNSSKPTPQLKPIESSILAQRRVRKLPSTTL

[10] = target: Tyrosine-protein kinase Blk (Mus musculus) (UniProt P16277); experiment: Inhibition of N-terminal His6-tagged recombinant full-length mouse Blk expressed in baculovirus infected Sf21 cells at 0.3 uM by filter binding assay relative to control
Sequence of Tyrosine-protein kinase Blk (Mus musculus) (P16277 whole entry, the tested form may be a part): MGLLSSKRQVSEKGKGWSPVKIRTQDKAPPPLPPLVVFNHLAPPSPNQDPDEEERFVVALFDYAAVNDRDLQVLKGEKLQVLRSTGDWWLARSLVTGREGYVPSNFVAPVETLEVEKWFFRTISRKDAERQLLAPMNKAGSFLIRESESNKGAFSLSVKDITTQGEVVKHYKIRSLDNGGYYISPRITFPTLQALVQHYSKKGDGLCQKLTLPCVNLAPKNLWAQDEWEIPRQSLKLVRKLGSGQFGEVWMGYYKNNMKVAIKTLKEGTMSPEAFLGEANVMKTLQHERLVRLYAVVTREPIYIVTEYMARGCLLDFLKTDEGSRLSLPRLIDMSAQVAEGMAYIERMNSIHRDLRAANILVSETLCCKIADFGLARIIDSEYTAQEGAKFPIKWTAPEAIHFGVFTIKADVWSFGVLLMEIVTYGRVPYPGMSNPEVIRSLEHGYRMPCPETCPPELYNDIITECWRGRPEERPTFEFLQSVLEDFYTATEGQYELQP
Procedure, shortened: (§2)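 Outsourced single-concentration screen in a commercial panel of 233 protein kinases, run as radiometric filter-binding activity assays. Test agent was tested at 0.3 or 3 µmol/L, as given in each line, from a 10 mmol/L DMSO stock. Activity is expressed as percent inhibition relative to control.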

[11] = target: Dual specificity mitogen-activated protein kinase kinase 7 (Homo sapiens) (UniProt O14733); experiment: Inhibition of N-terminal GST-tagged recombinant human MKK7beta (2 to end residues) expressed in Escherichia coli at 0.3 uM by filter binding assay relative to control; procedure, shortened: as §2
Sequence of Dual specificity mitogen-activated protein kinase kinase 7 (Homo sapiens) (O14733 whole entry): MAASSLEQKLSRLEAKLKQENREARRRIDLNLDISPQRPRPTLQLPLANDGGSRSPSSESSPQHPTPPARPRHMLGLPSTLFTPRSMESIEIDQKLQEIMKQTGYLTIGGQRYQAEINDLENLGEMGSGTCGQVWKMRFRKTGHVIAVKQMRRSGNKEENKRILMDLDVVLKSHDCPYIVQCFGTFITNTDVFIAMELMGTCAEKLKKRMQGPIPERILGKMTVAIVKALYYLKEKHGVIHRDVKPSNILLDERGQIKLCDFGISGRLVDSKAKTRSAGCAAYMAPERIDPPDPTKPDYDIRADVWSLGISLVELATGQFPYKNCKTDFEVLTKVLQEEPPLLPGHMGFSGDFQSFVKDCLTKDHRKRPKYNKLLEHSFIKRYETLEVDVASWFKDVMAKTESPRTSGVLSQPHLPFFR

[12] = target: Serine/threonine-protein kinase Nek11 (Homo sapiens) (UniProt Q8NG66); experiment: Inhibition of 6His-tagged recombinant human full-length NEK11 expressed in baculovirus infected Sf21 cells at 0.3 uM by filter binding assay relative to control
Procedure, shortened: (§3)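 KinaseProfiler panel of 233 kinases: radiometric filter-binding activity assays with compound at 0.3 or 3 µmol/L. Read-out is percent inhibition.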

[13] = target: ALK tyrosine kinase receptor (Homo sapiens) (UniProt Q9UM73); experiment: Inhibition of N-terminal His6-tagged recombinant human ALK (1058 to end residues) expressed in baculovirus infected Sf21 cells at 3 uM by filter binding assay relative to control; procedure, shortened: as §2
[14] = target: Tyrosine-protein kinase Blk (Mus musculus) (UniProt P16277); experiment: Inhibition of N-terminal His6-tagged recombinant full-length mouse Blk expressed in baculovirus infected Sf21 cells at 3 uM by filter binding assay relative to control; procedure, shortened: as §2
[15] = target: Mitogen-activated protein kinase kinase kinase 9 (Homo sapiens) (UniProt P80192); experiment: Inhibition of N-terminal 6His-tagged recombinant human MLK1 (134 to 414 residues) expressed in baculovirus infected Sf21 cells at 3 uM by filter binding assay relative to control; procedure, shortened: as §2
[16] = target: Proto-oncogene tyrosine-protein kinase receptor Ret (Homo sapiens) (UniProt P07949); experiment: Inhibition of N-Terminal GST-tagged recombinant human Ret (658 to end residues) expressed in baculovirus infected Sf21 cells at 3 uM by filter binding assay relative to control; procedure, shortened: as §3
Sequence of Proto-oncogene tyrosine-protein kinase receptor Ret (Homo sapiens) (P07949 whole entry): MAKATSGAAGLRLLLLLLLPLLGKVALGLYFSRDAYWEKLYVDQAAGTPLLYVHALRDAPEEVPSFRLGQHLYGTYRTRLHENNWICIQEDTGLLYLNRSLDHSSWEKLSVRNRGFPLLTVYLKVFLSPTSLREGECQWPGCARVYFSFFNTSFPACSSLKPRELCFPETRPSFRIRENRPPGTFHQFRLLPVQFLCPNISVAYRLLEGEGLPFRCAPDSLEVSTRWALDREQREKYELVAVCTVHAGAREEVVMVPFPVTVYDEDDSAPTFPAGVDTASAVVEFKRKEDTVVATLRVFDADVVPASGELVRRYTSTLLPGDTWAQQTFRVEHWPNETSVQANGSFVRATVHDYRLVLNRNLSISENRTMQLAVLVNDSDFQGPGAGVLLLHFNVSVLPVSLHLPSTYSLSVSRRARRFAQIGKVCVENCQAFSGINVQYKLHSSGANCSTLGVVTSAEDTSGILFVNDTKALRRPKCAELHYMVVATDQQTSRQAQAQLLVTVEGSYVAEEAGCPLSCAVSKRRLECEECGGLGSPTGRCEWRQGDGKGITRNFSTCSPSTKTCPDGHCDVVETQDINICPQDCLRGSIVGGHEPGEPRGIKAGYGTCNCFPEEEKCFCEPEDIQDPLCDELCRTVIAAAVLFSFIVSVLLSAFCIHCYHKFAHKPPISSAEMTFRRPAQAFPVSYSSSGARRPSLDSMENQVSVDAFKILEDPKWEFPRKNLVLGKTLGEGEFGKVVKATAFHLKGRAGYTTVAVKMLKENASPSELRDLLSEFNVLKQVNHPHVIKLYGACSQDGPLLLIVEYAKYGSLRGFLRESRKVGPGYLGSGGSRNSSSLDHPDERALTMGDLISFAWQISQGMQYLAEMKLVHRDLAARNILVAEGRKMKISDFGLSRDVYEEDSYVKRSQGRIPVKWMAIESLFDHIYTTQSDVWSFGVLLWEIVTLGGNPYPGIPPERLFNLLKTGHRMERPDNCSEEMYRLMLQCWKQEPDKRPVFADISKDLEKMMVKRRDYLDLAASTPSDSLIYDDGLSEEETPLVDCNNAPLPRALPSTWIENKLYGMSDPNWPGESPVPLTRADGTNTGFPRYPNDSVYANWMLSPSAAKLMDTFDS

[17] = target: Serine/threonine-protein kinase Sgk1 (Homo sapiens) (UniProt O00141); experiment: Inhibition of human SGK at 3 uM by filter binding assay relative to control
[18] = target: Casein kinase I isoform gamma-3 (Homo sapiens, UniProt Q9Y6M4); experiment: Inhibition of N-terminal 6His-tagged recombinant human CK1gamma3 (1 to 330 residues) expressed in baculovirus infected Sf21 cells by filter binding assay
[19] = target: Tyrosine-protein kinase Fer (Homo sapiens, UniProt P16591); experiment: Inhibition of N-terminal His6 tagged recombinant human Fer (541 to end residues) expressed in baculovirus infected Sf21 cells by filter binding assay
[20] = target: Insulin receptor (Mus musculus) (UniProt P15208); settings: CD-1, dose >= 30.0 mg/kg, route po, time 4.25 hrs
[21] = target: 3-phosphoinositide-dependent protein kinase 1 (PDPK1) (Homo sapiens) (UniProt O15530); experiment: Inhibition of N-terminal His6-tagged recombinant human PDK1 (52 to end residues) expressed in baculovirus infected Sf21 cells at 0.3 uM by filter binding assay relative to control

With `CCc1cc(Nc2nccc(-c3c(-c4ccc(OC)c(C(=O)Nc5c(F)cccc5F)c4)nc4ccccn34)n2)c(OC)cc1N1CCC(N2CCN(S(C)(=O)=O)CC2)CC1` the IC50 (NCI-H929) was 0.081 µM, the IC50 (MCF7) was 0.137 µM and the IC50 (KARPAS-299) was > 30 µM. For the same molecule, the IC50 (LNCaP) was > 20 µM, the inhibition in vivo at 30 mg/kg (COLO 205) was 75% and the inhibition (NIH-3T3/LISN) was “inactive”. The “inhibition (INH)” value [1] was >90%, the IC50 [2] was > 10 µM and the IC50 [3] was > 10 µM. The IC50 [4] was > 10 µM, the IC50 [5] was > 25 µM and the IC50 [6] was 10 µM. The IC50 [7] was > 10 µM, the IC50 [8] was 10 µM and the IC50 [9] was 6.3 µM. The inhibition [10] was 25%, the inhibition [11] was 0% and the inhibition [12] was -8%. It also gave an inhibition [13] of 39%, an inhibition [14] of 22% and an inhibition [15] of -8%. The inhibition [16] was 52%, the inhibition [17] was 1% and the IC50 [18] was > 10 µM. The IC50 [19] was 0.013 µM, the inhibition [20] was “Dose-Dependent Effect” and the inhibition [21] was 1%.
